The record followed here is ChEMBL document CHEMBL3856273, “Design, synthesis and biological evaluation of potential antibacterial butyrolactones” (Bioorg Med Chem, 2016).

A word on the MIC: it is the lowest concentration found to suppress growth. A high value points to weaker potency. By mortality is commonly meant the percentage killed.

Data set [1] has as its system Streptococcus gordonii. As to the kind of experiment: Antibacterial activity against Streptococcus gordonii DL1 incubated for 24 hrs under anaerobic condition by agar dilution method. The class given is functional. The conditions noted are these: DL1, 24 h. The essentials: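 Columbia agar with horse blood containing compound at 300, 250, 200, 150, 100, 90, 80 or 70 µg/mL. Doxycycline positive control at 1:2 dilutions from 1.31 µg/mL; DMSO + methanol and water as negative controls. 2 µl spots of 10^5 CFU/mL inoculum, anaerobic incubation 24 h. MIC taken as lowest concentration preventing growth. Done three times.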
On the technique in general: In agar dilution, organisms are placed on agar that contains the substance at set levels.

The subject of data set [2] is Streptococcus gordonii. Nature of the data set: Antibacterial activity against Streptococcus gordonii DL1 preincubated for 24 hrs under anaerobic condition followed by incubation in columbia petri plates for 24 hrs by broth microdilution method. The class given is functional. Summed up:
(§1)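 CLSI broth microdilution in BHI. Compounds serially diluted 1:2 from 300 µg/mL; doxycycline control from 32.8 µg/mL; solvent mix also diluted. Wells inoculated with 3x10^7 CFU/mL, incubated 24 h anaerobically. MIC is the lowest clear well. Clear wells are plated on Columbia agar for 24 h; MBC is the lowest concentration killing ≥99% of inoculum.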

Data set [3] relates to Streptococcus gordonii. As to the kind of experiment: Bactericidal activity against Streptococcus gordonii DL1 preincubated for 24 hrs under anaerobic condition followed by incubation in columbia petri plates for 24 hrs by broth microdilution method. The class given is functional. The essentials: as §1
For orientation: In broth dilution the organism is exposed to a series of concentrations in liquid medium.

A short description of data set [4]: Cytotoxicity against human Ca9-22 cells assessed as cell death at MIC after 24 hrs by LDH assay. The class given is toxicity, cell-based. The conditions noted are these: ca9-22, 24 h. The essentials: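 Ca9-22 gingival epithelial cells were grown in DMEM with 10% heat-inactivated FBS and 2 mM L-glutamine at 37 °C, 5% CO2, then trypsinized and seeded at 70 000 cells/well for 24 h. Compound was applied for 24 h, with medium-only and Triton 1% controls (Triton = 100% cytotoxicity). Supernatant was mixed with CytoTox reagent for 30 min in the dark at room temperature, then stopped, and OD was read at 490 nm. Three experiments, each in triplicate.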

Data set [5] is described as follows: Cytotoxicity against human THP1 cells assessed as cell death at MIC after 24 hrs by LDH assay. The class given is toxicity, cell-based. The conditions noted are these: thp-1, 24 h. Summed up: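 THP-1 cells were grown in RPMI 1640 with 1 mM pyruvate, 10% FBS and 2 mM L-glutamine at 37 °C, 5% CO2. They were seeded at 70 000 cells/well and differentiated with PMA 10 ng/mL for 72 h. Medium was replaced with compound for 24 h, with medium-only and Triton 1% controls (Triton = 100%). LDH release was measured in supernatant with CytoTox reagent for 30 min in the dark at room temperature, then stopped, and OD was read at 490 nm. Three experiments, each in triplicate.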

Data set [6] is described as follows: Cytotoxicity against human Ca9-22 cells assessed as cell viability at MIC after 24 hrs by MTT assay relative to control. The class given is toxicity, cell-based. The conditions noted are these: read-out: Activity. (In general: Tetrazolium dyes change colour on reduction, which living cells bring about.)
Data set [7] is described as follows: Cytotoxicity against human THP1 cells assessed as cell viability at MIC after 24 hrs by MTT assay relative to control. The conditions noted are these: read-out: Activity. The class given is toxicity, cell-based, THP-1. Summed up:
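THP-1 grown in RPMI with pyruvate, Hepes and 10% FBS. Seeded at 70 000 cells/well and differentiated with PMA 10 ng/mL for 72 h. Medium removed, then compound at its MIC added for 24 h; Triton 1% positive control. MTT from 5 mg/mL stock for 4 h at 37 °C; acid-isopropanol solubilization; OD 595/655 nm as % of untreated. Three experiments in triplicate.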

Data set [8] relates to Streptococcus gordonii. Nature of the data set: Potency index, ratio of doxycycline MBC=>99 to compound MBC=>99 for Streptococcus gordonii DL1. The class given is functional.

Values after ≈ are worked out from the molar mass of the structure shown.

`CCCCCCCCCCCCC[C@H]1OC(=O)C(C)=C1C(=O)O`: the results for the MIC in the data set on Streptococcus gordonii [1] and against Streptococcus gordonii [2] were 90 mg/L (≈ 277 µM) and 4.69 mg/L (≈ 14.5 µM), respectively. Also, the “MBC=>99” value against Streptococcus gordonii [3] is 18.75 mg/L (≈ 57.8 µM).

In the case of `C=C[C@H]1CC(=O)O[C@@H]1CCCCCCCCC`, the MIC against Streptococcus gordonii [1] was more than 300 mg/L; in the data set on Streptococcus gordonii [2], 75 mg/L (≈ 315 µM). Moreover, the “MBC=>99” value against Streptococcus gordonii [3] is 150 mg/L (≈ 629 µM).

As for `CCCCCCCCCCCCCCC[C@@H]1OC(=O)C(C)=C1C(=O)O`, the MIC with Streptococcus gordonii [1] worked out at 200 mg/L (≈ 567 µM); in the data set on Streptococcus gordonii [2], 9.38 mg/L (≈ 26.6 µM). Besides, in the data set on Streptococcus gordonii [3], the “MBC=>99” value was found to be 18.75 mg/L (≈ 53.2 µM). Further, the results for the mortality in data set [4] and in data set [5] were 9.6% and 20%, respectively. In addition, the viability at 24 h was found to be 100% in data set [6] and 107% in data set [7]. In addition, the Ratio with Streptococcus gordonii [8] is on record as 2.

For `CCCCCCCCC[C@@H]1C=CC(=O)O1`, the values for the MIC with Streptococcus gordonii [1] and in the data set on Streptococcus gordonii [2] were 300 mg/L (≈ 1430 µM) and 150 mg/L (≈ 713 µM), respectively. Besides, the “MBC=>99” value with Streptococcus gordonii [3] is 300 mg/L (≈ 1430 µM).

With `CCCCCCCCCCCCC[C@@H]1OC(=O)C(C)=C1C(=O)O`, the MIC was 90 mg/L (≈ 277 µM) in the data set with Streptococcus gordonii [1] and 4.69 mg/L (≈ 14.5 µM) with Streptococcus gordonii [2]. Also, the “MBC=>99” value with Streptococcus gordonii [3] was determined as 18.75 mg/L (≈ 57.8 µM).

On to `CCCCCCCCC[C@@H]1OC(=O)C(C)=C1C(=O)O`, for which the minimum inhibitory concentration (MIC) with Streptococcus gordonii [1] and with Streptococcus gordonii [2] was 150 mg/L (≈ 559 µM) each time. Also, the “MBC=>99” value against Streptococcus gordonii [3] is more than 300 mg/L.

On to `CCCCCCCCC[C@H]1OC(=O)C[C@H]1O`, for which the MIC in the data set with Streptococcus gordonii [1] was 300 mg/L (≈ 1310 µM); against Streptococcus gordonii [2], 150 mg/L (≈ 657 µM). Also, the “MBC=>99” value in the data set with Streptococcus gordonii [3] came to 300 mg/L (≈ 1310 µM).

As for `C=C[C@H]1CC(=O)O[C@@H]1CCCCCCCCCCCCC`, the MIC against Streptococcus gordonii [1] was more than 300 mg/L; with Streptococcus gordonii [2], 75 mg/L (≈ 255 µM). Besides, in the data set on Streptococcus gordonii [3], the “MBC=>99” value came to 75 mg/L (≈ 255 µM).

In the case of `CCCCCCCCCCCCC[C@@H]1C=CC(=O)O1`, the MIC in the data set with Streptococcus gordonii [1] is more than 300 mg/L; against Streptococcus gordonii [2], 75 mg/L (≈ 282 µM). Moreover, the “MBC=>99” value in the data set with Streptococcus gordonii [3] came out at 75 mg/L (≈ 282 µM).

For `CCCCCCCCCCCCCCCC[C@@H]1OC(=O)C(C)=C1C(=O)O`, the MIC is more than 300 mg/L against Streptococcus gordonii [1] and 9.38 mg/L (≈ 25.6 µM) with Streptococcus gordonii [2]. Further, the “MBC=>99” value against Streptococcus gordonii [3] was 9.38 mg/L (≈ 25.6 µM). For the same molecule, the figures for the mortality in data set [4] and in data set [5] were 12% and 10%, respectively. Moreover, the results for the viability at 24 h in data set [6] and in data set [7] were 96% and 106%, respectively. The Ratio in the data set on Streptococcus gordonii [8] stood at 3.

For the molecule `CCCCCCCCC[C@H]1OC(=O)C(C)=C1C(=O)O`, the MIC in the data set with Streptococcus gordonii [1] and in the data set on Streptococcus gordonii [2] was 150 mg/L (≈ 559 µM) throughout. Also, the “MBC=>99” value against Streptococcus gordonii [3] was more than 300 mg/L.

For the molecule `CCCCCCC[C@@H]1OC(=O)C(C)=C1C(=O)O`, the MIC in the data set with Streptococcus gordonii [1] and against Streptococcus gordonii [2] was more than 300 mg/L throughout. In the data set with Streptococcus gordonii [3], the “MBC=>99” value is more than 300 mg/L.

`CCCCCCCCCCCCC[C@H]1OC(=O)C[C@H]1O`: the MIC is more than 300 mg/L against Streptococcus gordonii [1] and 75 mg/L (≈ 264 µM) with Streptococcus gordonii [2]. In the data set on Streptococcus gordonii [3], the “MBC=>99” value turned out to be 150 mg/L (≈ 527 µM).

On to `C[C@H]1c2cccc(O)c2C(=O)C2=C(O)[C@]3(O)C(=O)C(C(N)=O)=C(O)[C@@H](N(C)C)[C@@H]3[C@@H](O)[C@@H]21.O` [DOXYCYCLINE], for which the MIC was 0.41 mg/L against Streptococcus gordonii [1] and 0.51 mg/L against Streptococcus gordonii [2]. Also, the “MBC=>99” value in the data set on Streptococcus gordonii [3] is 32.8 mg/L.
